Source: ChEMBL document CHEMBL3853334, “Brain penetrant liver X receptor (LXR) modulators based on a 2,4,5,6-tetrahydropyrrolo[3,4-c]pyrazole core” (Bioorg Med Chem Lett, 2016)

Legend:
Cytochrome P450 3A4 = Cytochrome P450 3A4 (Homo sapiens, UniProt P08684); assay: Inhibition of CYP3A4 (unknown origin)
Cytochrome P450 2D6 = Cytochrome P450 2D6 (Homo sapiens, UniProt P10635); assay: Inhibition of CYP2D6 (unknown origin)
Cytochrome P450 2C9 = Cytochrome P450 2C9 (Homo sapiens, UniProt P11712); assay: Inhibition of CYP2C9 (unknown origin)
[1] = Half life in mouse liver microsomes; assay type: ADME
[2] = Half life in human liver microsomes; assay type: ADME
[3] = Half life in rat liver microsomes; assay type: ADME
[4] = Plasma concentration in wild type C57BL mouse at 1 mg/kg, po measured after 4 hrs; assay type: ADME, organism-based
How it was run: (§1)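 Wild-type C57BL mice, single oral dose of 1 or 3 mg/kg. Plasma and brain drug levels were measured 4 h post-dose, and brain ABCA1 mRNA induction was compared with vehicle control.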

[5] = Drug uptake in wild type C57BL mouse brain at 1 mg/kg, po measured after 4 hrs; assay type: ADME, organism-based; conditions: read-out: Drug uptake; how it was run: as §1
[6] = Plasma concentration in Sprague-Dawley rat at 5 mg/kg, po measured after 4 hrs; assay type: ADME, organism-based
How it was run: (§2)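 Male Sprague–Dawley rats, single oral dose of 5 mg/kg. Plasma and brain drug levels, plus brain ABCA1 mRNA, were measured 4 h after dosing.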

[7] = Drug uptake in Sprague-Dawley rat brain at 5 mg/kg, po measured after 4 hrs; assay type: ADME, organism-based; conditions: read-out: Drug uptake; how it was run: as §2
[8] = Plasma concentration in wild type C57BL mouse at 3 mg/kg, po measured after 4 hrs; assay type: ADME, organism-based; how it was run: as §1
[9] = Drug uptake in wild type C57BL mouse brain at 3 mg/kg, po measured after 4 hrs; assay type: ADME, organism-based; conditions: read-out: Drug uptake; how it was run: as §1
[10] = Plasma concentration in Sprague-Dawley rat at 10 mg/kg qd administered via oral gavage for 5 days measured 4 hrs post last dose; assay type: ADME, organism-based
How it was run: (§3)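 Sprague–Dawley rats, oral dosing once daily for 5 days at 1, 3 or 10 mg/kg/day, with a reference LXR agonist at 30 mg/kg in the same study. Drug levels were measured in plasma and brain. Brain ABCA1 mRNA was also measured, along with Aβ1–40 and Aβ1–42 in cerebrum and CSF.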

[11] = Plasma concentration in Sprague-Dawley rat at 3 mg/kg qd administered via oral gavage for 5 days measured 4 hrs post last dose; assay type: ADME, organism-based; how it was run: as §3
[12] = Plasma concentration in Sprague-Dawley rat at 1 mg/kg qd administered via oral gavage for 5 days measured 4 hrs post last dose; assay type: ADME, organism-based; how it was run: as §3
[13] = Drug uptake in Sprague-Dawley rat brain at 10 mg/kg qd administered via oral gavage for 5 days measured 4 hrs post last dose; assay type: ADME, organism-based; conditions: read-out: Drug uptake; how it was run: as §3
[14] = Drug uptake in Sprague-Dawley rat brain at 3 mg/kg qd administered via oral gavage for 5 days measured 4 hrs post last dose; assay type: ADME, organism-based; conditions: read-out: Drug uptake; how it was run: as §3
[15] = Drug uptake in Sprague-Dawley rat brain at 1 mg/kg qd administered via oral gavage for 5 days measured 4 hrs post last dose; assay type: ADME, organism-based; conditions: read-out: Drug uptake; how it was run: as §3
[16] = Plasma concentration in wild type C57BL mouse at 30 mg/kg, po measured after 4 hrs; assay type: ADME, organism-based
[17] = Drug uptake in wild type C57BL mouse brain at 30 mg/kg, po measured after 4 hrs; assay type: ADME, organism-based; conditions: read-out: Drug uptake
[18] = Plasma concentration in Sprague-Dawley rat at 30 mg/kg qd administered via oral gavage for 5 days measured 4 hrs post last dose; assay type: ADME, organism-based; how it was run: as §3
[19] = Drug uptake in Sprague-Dawley rat brain at 30 mg/kg qd administered via oral gavage for 5 days measured 4 hrs post last dose; assay type: ADME, organism-based; conditions: read-out: Drug uptake; how it was run: as §3
Rattus norvegicus = assay: Induction of ABCA1 mRNA expression in Sprague-Dawley rat brain at 30 mg/kg qd administered via oral gavage for 5 days measured 4 hrs post last dose relative to control; assay type: functional

Cytochrome P450 3A4, sequence (P08684 whole entry): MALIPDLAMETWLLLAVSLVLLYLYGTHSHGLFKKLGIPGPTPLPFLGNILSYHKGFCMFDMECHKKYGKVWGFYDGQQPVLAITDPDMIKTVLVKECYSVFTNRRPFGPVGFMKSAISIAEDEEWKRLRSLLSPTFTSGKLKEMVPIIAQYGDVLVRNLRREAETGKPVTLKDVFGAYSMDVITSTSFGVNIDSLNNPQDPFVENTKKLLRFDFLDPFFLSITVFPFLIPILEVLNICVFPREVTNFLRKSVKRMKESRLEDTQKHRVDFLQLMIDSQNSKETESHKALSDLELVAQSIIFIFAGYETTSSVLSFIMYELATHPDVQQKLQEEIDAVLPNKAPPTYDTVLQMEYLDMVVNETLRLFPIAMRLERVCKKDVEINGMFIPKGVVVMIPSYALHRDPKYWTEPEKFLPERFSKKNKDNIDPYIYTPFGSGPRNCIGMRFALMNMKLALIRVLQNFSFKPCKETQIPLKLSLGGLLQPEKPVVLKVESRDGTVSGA
Cytochrome P450 2D6, sequence (P10635 whole entry): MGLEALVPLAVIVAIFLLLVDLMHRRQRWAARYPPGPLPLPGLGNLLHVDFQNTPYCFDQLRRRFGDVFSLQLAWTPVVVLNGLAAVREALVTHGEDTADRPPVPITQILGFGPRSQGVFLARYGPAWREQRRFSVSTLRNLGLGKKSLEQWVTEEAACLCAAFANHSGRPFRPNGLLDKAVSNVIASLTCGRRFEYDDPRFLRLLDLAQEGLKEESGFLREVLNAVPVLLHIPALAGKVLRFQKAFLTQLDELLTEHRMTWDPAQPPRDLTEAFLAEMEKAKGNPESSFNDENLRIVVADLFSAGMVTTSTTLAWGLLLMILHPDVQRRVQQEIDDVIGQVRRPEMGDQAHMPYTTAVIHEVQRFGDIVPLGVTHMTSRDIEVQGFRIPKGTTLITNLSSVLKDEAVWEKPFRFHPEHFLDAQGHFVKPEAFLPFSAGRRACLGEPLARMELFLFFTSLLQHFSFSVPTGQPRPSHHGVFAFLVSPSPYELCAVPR
Cytochrome P450 2C9, sequence (P11712 whole entry): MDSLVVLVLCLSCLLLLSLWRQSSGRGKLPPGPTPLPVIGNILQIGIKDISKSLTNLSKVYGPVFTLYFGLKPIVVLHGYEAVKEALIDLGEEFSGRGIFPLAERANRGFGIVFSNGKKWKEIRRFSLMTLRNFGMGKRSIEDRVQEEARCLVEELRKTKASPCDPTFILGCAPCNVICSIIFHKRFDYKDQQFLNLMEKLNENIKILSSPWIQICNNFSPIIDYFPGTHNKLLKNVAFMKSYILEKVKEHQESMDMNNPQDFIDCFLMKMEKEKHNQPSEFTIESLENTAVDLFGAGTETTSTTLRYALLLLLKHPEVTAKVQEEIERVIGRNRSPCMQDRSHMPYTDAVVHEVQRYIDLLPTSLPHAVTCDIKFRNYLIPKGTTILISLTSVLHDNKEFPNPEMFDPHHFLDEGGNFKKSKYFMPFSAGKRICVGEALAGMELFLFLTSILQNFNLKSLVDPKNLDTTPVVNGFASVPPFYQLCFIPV

COc1cc(N2Cc3cn(-c4cccc(S(C)(=O)=O)c4)nc3[C@H]2C(C)C)cc(C)n1
IC50 (Cytochrome P450 3A4): > 30 µM
IC50 (Cytochrome P450 2D6): 25.7 µM
IC50 (Cytochrome P450 2C9): 3.81 µM
half-life [1]: > 22 min

Cc1nc(N2Cc3cn(-c4cccc(S(C)(=O)=O)c4)nc3[C@H]2C(C)C)cc(C(F)(F)F)n1
IC50 (Cytochrome P450 3A4): 21.1 µM
IC50 (Cytochrome P450 2D6): 15.8 µM
IC50 (Cytochrome P450 2C9): 5.04 µM
half-life [2]: > 60 min
half-life [1]: > 60 min
half-life [3]: > 60 min
concentration at 4 h [4]: 143 nM
concentration at 4 h [5]: 212 nM
concentration at 4 h [6]: 423 nM
concentration at 4 h [7]: 825 nM

CC(C)[C@@H]1c2nn(-c3cccc(S(C)(=O)=O)c3)cc2CN1c1cc(C(F)(F)F)ncn1
IC50 (Cytochrome P450 3A4): > 30 µM
IC50 (Cytochrome P450 2D6): > 30 µM
IC50 (Cytochrome P450 2C9): 5.21 µM
half-life [2]: > 60 min
half-life [1]: 50 min
half-life [3]: > 60 min

COc1cc(N2Cc3cn(-c4cccc(S(C)(=O)=O)c4)nc3[C@H]2C(C)C)nc(C)n1
IC50 (Cytochrome P450 3A4): 12.9 µM
IC50 (Cytochrome P450 2D6): 5.37 µM
IC50 (Cytochrome P450 2C9): 6.62 µM
half-life [2]: > 60 min

CC(C)[C@@H]1c2nn(-c3ccc(CO)c(S(C)(=O)=O)c3)cc2CN1c1ncc(CO)c(C(F)(F)F)n1
IC50 (Cytochrome P450 3A4): 7.7 µM
IC50 (Cytochrome P450 2D6): 7.75 µM
IC50 (Cytochrome P450 2C9): 0.493 µM
half-life [2]: > 60 min
half-life [3]: > 60 min

COc1ncnc(N2Cc3cn(-c4cccc(S(C)(=O)=O)c4)nc3[C@H]2C(C)C)c1F
IC50 (Cytochrome P450 3A4): 2.5 µM
IC50 (Cytochrome P450 2D6): 27 µM
IC50 (Cytochrome P450 2C9): 1.44 µM
half-life [2]: > 60 min
half-life [3]: > 60 min

CC(C)[C@@H]1c2nn(-c3cccc(S(C)(=O)=O)c3)cc2CN1c1ncc(CO)c(C(F)(F)F)n1
IC50 (Cytochrome P450 3A4): 3.05 µM
IC50 (Cytochrome P450 2C9): 0.373 µM
half-life [2]: > 60 min
half-life [3]: 187 min

CC(C)[C@@H]1c2nn(-c3cccc(S(C)(=O)=O)c3)cc2CN1c1nccc(C(F)(F)F)n1
IC50 (Cytochrome P450 3A4): > 30 µM
IC50 (Cytochrome P450 2D6): 25.7 µM
IC50 (Cytochrome P450 2C9): 2.11 µM
half-life [2]: > 60 min
half-life [1]: > 60 min
half-life [3]: > 60 min

COc1cc(N2Cc3cn(-c4cccc(S(C)(=O)=O)c4)nc3[C@H]2C(C)(C)C)ccn1
IC50 (Cytochrome P450 3A4): > 30 µM
IC50 (Cytochrome P450 2D6): 7.8 µM
IC50 (Cytochrome P450 2C9): 8.3 µM
half-life [2]: > 60 min
half-life [1]: 66 min
half-life [3]: > 60 min
concentration at 4 h [8]: 1080 nM
concentration at 4 h [9]: 1020 nM
concentration at 4 h [6]: 1220 nM
concentration at 4 h [7]: 2280 nM
concentration at 4 h [10]: 1570 nM
concentration at 4 h [11]: 463 nM
concentration at 4 h [12]: 187 nM
concentration at 4 h [13]: 5.04 µM
concentration at 4 h [14]: 1560 nM
concentration at 4 h [15]: 641 nM

O=S(=O)(c1ccccc1)N(CC(F)(F)F)c1ccc(C(O)(C(F)(F)F)C(F)(F)F)cc1 [T091317]
concentration at 4 h [16]: 3.77 µM
concentration at 4 h [17]: 8.05 µM
concentration at 4 h [18]: 2800 nM
concentration at 4 h [19]: 5.36 µM
fold change (FC) (Rattus norvegicus): 5

CC(C)[C@@H]1c2nn(-c3cccc(S(C)(=O)=O)c3)cc2CN1c1ccnc(C(F)(F)F)n1
IC50 (Cytochrome P450 3A4): 12.8 µM
IC50 (Cytochrome P450 2D6): 20.9 µM
IC50 (Cytochrome P450 2C9): 1.87 µM
half-life [2]: > 60 min
half-life [1]: > 60 min
half-life [3]: > 60 min
concentration at 4 h [8]: 2890 nM
concentration at 4 h [9]: 3150 nM
concentration at 4 h [6]: 1740 nM
concentration at 4 h [7]: 2060 nM

COc1ncc(F)c(N2Cc3cn(-c4cccc(S(C)(=O)=O)c4)nc3[C@H]2C(C)C)n1
IC50 (Cytochrome P450 3A4): 15.4 µM
IC50 (Cytochrome P450 2D6): 12.7 µM
IC50 (Cytochrome P450 2C9): 0.858 µM
half-life [2]: > 60 min
half-life [3]: > 60 min
concentration at 4 h [4]: 50 nM

CC(C)[C@@H]1CN(c2ccc(CO)c(S(C)(=O)=O)c2)CCN1c1ncc(CO)c(C(F)(F)F)n1
half-life [2]: 43 min
half-life [3]: 69 min

COc1cc(N2Cc3cn(-c4cccc(S(C)(=O)=O)c4)nc3[C@H]2C(C)C)ccn1
IC50 (Cytochrome P450 3A4): > 30 µM
IC50 (Cytochrome P450 2D6): > 30 µM
IC50 (Cytochrome P450 2C9): 5.63 µM
half-life [2]: > 60 min
half-life [1]: > 60 min
half-life [3]: > 60 min

COc1nc(C)cc(N2Cc3cn(-c4cccc(S(C)(=O)=O)c4)nc3[C@H]2C(C)C)n1
IC50 (Cytochrome P450 2D6): 24.2 µM
IC50 (Cytochrome P450 2C9): 5.75 µM
half-life [2]: > 60 min
half-life [1]: > 60 min
half-life [3]: > 60 min
concentration at 4 h [4]: 2 nM
